Here are results for six molecules from ChEMBL document CHEMBL1122546, “A potent multisubstrate analogue inhibitor of human thymidylate synthetase” (J Med Chem, 1984).

Experiment [1] deals with T1, Thymidylate synthase (Homo sapiens, UniProt P04818). The experiment is described as follows: Inhibitory activity against human thymidylate synthase with variable concentration of N5, 10-CH2-H4PteGlu and fixed dUMP (100 uM). An outline of the steps: (§1)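 HeLa-S3 TS purified on methotrexate–Sephadex. Tritium release from [5-3H]dUMP with dUMP fixed at 100 μM and CH2-H4PteGlu varied, in 150 mM Tris-HCl pH 7.5 with DTT, NaF, formaldehyde, BSA and sucrose. Reactions ran at 37 °C for 60 min, were stopped with TCA, treated with charcoal, and the supernatant counted. Apparent Ki from replots of double-reciprocal slopes (competitive) or intercepts (noncompetitive) against inhibitor concentration.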
T1 sequence (P04818 whole entry): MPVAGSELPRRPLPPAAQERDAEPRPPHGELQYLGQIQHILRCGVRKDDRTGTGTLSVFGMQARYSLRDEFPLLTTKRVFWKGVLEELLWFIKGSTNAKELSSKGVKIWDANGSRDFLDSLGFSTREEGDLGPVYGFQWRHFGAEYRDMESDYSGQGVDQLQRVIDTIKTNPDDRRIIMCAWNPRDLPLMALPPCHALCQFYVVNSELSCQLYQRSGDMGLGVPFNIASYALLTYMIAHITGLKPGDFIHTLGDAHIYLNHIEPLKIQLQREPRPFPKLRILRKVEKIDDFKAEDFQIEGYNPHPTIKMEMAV

Experiment [2] in a line: Apparent Ki value for the inhibition of human thymidylate synthase in the presence of variable conc. of dUMP. An outline of the steps:
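Enzyme is HeLa-S3 thymidylate synthase, purified on methotrexate–Sephadex. Tritium release from [5-3H]dUMP (10:1 with dUMP), with dUMP varied and CH2-H4PteGlu fixed at 200 μM. Tris-HCl pH 7.5 buffer with DTT, NaF, formaldehyde, BSA and sucrose; 37 °C, 60 min. Inhibitor at several concentrations; double-reciprocal slopes or intercepts replotted against inhibitor concentration.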

The nature of experiment [3]: Apparent Ki value for the inhibition of human thymidylate synthase in the presence of variable conc. of N5,10-CH2-H4PteGlu. Put shortly:
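Thymidylate synthase purified from HeLa-S3 cells by methotrexate–Sephadex chromatography. Tritium-release assay, 37 °C for 60 min, at pH 7.5 (Tris-HCl) with DTT, NaF, formaldehyde, BSA and sucrose. dUMP (with [5-3H]dUMP, 10:1) fixed at 100 μM; CH2-H4PteGlu varied. Inhibitor tested at several concentrations. Lineweaver–Burk plots; slopes (competitive) or intercepts (noncompetitive) replotted against inhibitor concentration.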

Experiment [4] concerns the target T1, Thymidylate synthase. The experiment is described as follows: Inhibitory activity against human thymidylate synthase with variable concentration of dUMP and fixed N5,10-CH2-H4PteGlu (200 uM).
A short description of experiment [5]: Apparent Ki value for the inhibition of human thymidylate synthase in the presence of variable conc. of dUMP; Ki/Km.
A short description of experiment [6]: Apparent Ki value for the inhibition of human thymidylate synthase in the presence of variable conc. of N5,10-CH2-H4PteGlu; Ki/Km. Put shortly:
as §1

Experiment [7] addresses T1, Thymidylate synthase. Kind of experiment: Km of dUMP for human thymidylate synthase with variable concentration of dUMP and fixed N5,10-CH2-H4PteGlu (200 uM).

One may read the Ki as a dissociation constant, usually derived from enzyme kinetics or from competition with a known ligand. As for `Nc1nc2c(c(=O)[nH]1)N(Cc1cn([C@H]3C[C@H](O)[C@@H](COP(O)O)O3)c(=O)[nH]c1=O)C(CNc1ccc(C(=O)NC(CCC(=O)O)C(=O)O)cc1)CC2` (some centres not stated), the Ki at Thymidylate synthase [1] turned out to be 0.25 µM; at Thymidylate synthase [4] it was 0.058 µM. Further, the Ratio is 0.02 in experiment [2] and 0.005 in experiment [3].

On to `COP(=O)(O)OC[C@H]1O[C@@H](n2cc(CN3c4c(nc(N)[nH]c4=O)CCC3CNc3ccc(C(=O)NC(CCC(=O)O)C(=O)O)cc3)c(=O)[nH]c2=O)C[C@@H]1O` (some centres not stated), for which the Ki on Thymidylate synthase [1] came to 700 µM; on Thymidylate synthase [4] it was 120 µM. Also, the values for the Ratio in experiment [5] and in experiment [6] were 40 and 14, respectively.

For the molecule `Nc1nc2c(c(=O)[nH]1)N(Cc1cn([C@H]3C[C@H](O)[C@@H](CO)O3)c(=O)[nH]c1=O)C(CNc1ccc(C(=O)NC(CCC(=O)O)C(=O)O)cc1)CC2` (some centres not stated), the inhibition constant (Ki) on Thymidylate synthase [1] stood at 240 µM; at Thymidylate synthase [4] it was 150 µM. In addition, the Ratio in experiment [5] was determined as 50; in experiment [6], 4.8.

A word on the Km: it is the substrate concentration at which the rate is half of its maximum. With `O=c1ccn([C@H]2C[C@H](O)[C@@H](COP(=O)(O)O)O2)c(=O)[nH]1` [DEOXYURIDINE MONOPHOSPHATE], on Thymidylate synthase [7], the Km stood at 3 µM.

For `CCOC(=O)CCC(NC(=O)c1ccc(N(CC2CCc3nc(N)nc(O)c3N2)N=O)cc1)C(=O)OCC` (configuration not stated), the Ratio stood at 80 in experiment [2] and 3 in experiment [3].

Take `CCOC(=O)CCC(NC(=O)c1ccc(N(CC2CCc3nc(N)[nH]c(=O)c3N2)N=O)cc1)C(=O)OCC` (configuration not stated): the Ki is 150 µM on Thymidylate synthase [1] and 240 µM on Thymidylate synthase [4].
